ChEMBL document CHEMBL1151448, “Comparative antianaerobic activities of doripenem determined by MIC and time-kill analysis” (2008)
Values after ≈ are worked out from the molar mass of the structure shown.

What was measured:
Type in all cases: functional
Bacteroides fragilis [1] = assay: Antimicrobial activity against beta lactamase-positive Bacteroides fragilis isolated from intra-abdominal infection and pelvic inflammatory disease patients after 48 hrs by agar dilution method
In short: (§1)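 CLSI agar dilution on brucella blood agar supplemented with laked sheep blood, hemin and vitamin K. Inocula of about 1 × 10^5 CFU/spot were applied by Steers replicator, and plates were incubated 48 h at 35°C in an anaerobic glove box. MIC was the concentration giving marked growth reduction versus the anaerobic control plate. QC strains were included each run, and β-lactamase was detected by Cefinase disk.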

[2] = system: Bacteroides thetaiotaomicron; assay: Antimicrobial activity against beta lactamase-positive Bacteroides thetaiotaomicron isolated from intra-abdominal infection and pelvic inflammatory disease patients after 48 hrs by agar dilution method; in short: as §1
Bacteroides fragilis [3] = assay: Antimicrobial activity against beta lactamase-positive Bacteroides fragilis isolated from intra-abdominal infection and pelvic inflammatory disease patients after 48 hrs by time kill analysis
In short: (§2)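 The MIC was read by inspecting macrodilution time-kill tubes. Vials held prereduced brucella broth with 5% laked horse blood cells, hemin 5 μg/ml and vitamin K1 1 μg/ml. Final inoculum was 10^6–10^7 CFU/ml, prepared inside the anaerobe chamber. Vials were incubated 48 h at 35°C in a shaking water bath.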

Prevotella intermedia [4] = assay: Antimicrobial activity against beta lactamase-positive Prevotella intermedia isolated from intra-abdominal infection and pelvic inflammatory disease patients after 48 hrs by time kill analysis; in short: as §2
Finegoldia magna [5] = assay: Antimicrobial activity against beta lactamase-positive Finegoldia magna isolated from intra-abdominal infection and pelvic inflammatory disease patients after 48 hrs by time kill analysis; in short: as §2
Fusobacterium nucleatum [6] = assay: Antimicrobial activity against beta lactamase-positive Fusobacterium nucleatum isolated from intra-abdominal infection and pelvic inflammatory disease patients after 48 hrs by time kill analysis; in short: as §2
Clostridium perfringens [7] = assay: Antimicrobial activity against Clostridium perfringens isolated from intra-abdominal infection and pelvic inflammatory disease patients after 48 hrs by time kill analysis
In short: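 Macrodilution in prereduced brucella broth with 5% laked horse blood cells, 5 μg/ml hemin and 1 μg/ml vitamin K1. Final inoculum 10^6 to 10^7 CFU/ml, prepared inside the anaerobe chamber. Vials incubated 48 h at 35°C in a shaking water bath. MIC read by inspecting the time-kill tubes, alongside an antibiotic-free growth control.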

Bacteroides ovatus = assay: Antimicrobial activity against beta lactamase-positive Bacteroides ovatus isolated from intra-abdominal infection and pelvic inflammatory disease patients after 48 hrs by agar dilution method; in short: as §1
Phocaeicola vulgatus = assay: Antimicrobial activity against beta lactamase-positive Bacteroides vulgatus isolated from intra-abdominal infection and pelvic inflammatory disease patients after 48 hrs by agar dilution method; in short: as §1
[8] = system: Parabacteroides distasonis; assay: Antimicrobial activity against beta lactamase-positive Bacteroides distasonis isolated from intra-abdominal infection and pelvic inflammatory disease patients after 48 hrs by agar dilution method; in short: as §1
Prevotella bivia = assay: Antimicrobial activity against beta lactamase-positive Prevotella bivia isolated from intra-abdominal infection and pelvic inflammatory disease patients after 48 hrs by agar dilution method; in short: as §1
Prevotella disiens = assay: Antimicrobial activity against beta lactamase-positive Prevotella disiens isolated from intra-abdominal infection and pelvic inflammatory disease patients after 48 hrs by agar dilution method; in short: as §1
Prevotella intermedia [9] = assay: Antimicrobial activity against beta lactamase-positive Prevotella intermedia isolated from intra-abdominal infection and pelvic inflammatory disease patients after 48 hrs by agar dilution method; in short: as §1
Prevotella nigrescens = assay: Antimicrobial activity against beta lactamase-positive Prevotella nigrescens isolated from intra-abdominal infection and pelvic inflammatory disease patients after 48 hrs by agar dilution method; in short: as §1
[10] = system: Prevotella melaninogenica; assay: Antimicrobial activity against beta lactamase-positive Prevotella melaninogenica isolated from intra-abdominal infection and pelvic inflammatory disease patients after 48 hrs by agar dilution method; in short: as §1
Prevotella denticola = assay: Antimicrobial activity against beta lactamase-positive Prevotella denticola isolated from intra-abdominal infection and pelvic inflammatory disease patients after 48 hrs by agar dilution method; in short: as §1
Prevotella corporis = assay: Antimicrobial activity against beta lactamase-positive Prevotella corporis isolated from intra-abdominal infection and pelvic inflammatory disease patients after 48 hrs by agar dilution method; in short: as §1
Prevotella buccae = assay: Antimicrobial activity against beta lactamase-positive Prevotella buccae isolated from intra-abdominal infection and pelvic inflammatory disease patients after 48 hrs by agar dilution method; conditions: Segatella buccae; in short: as §1
[11] = system: Porphyromonas asaccharolytica; assay: Antimicrobial activity against Porphyromonas asaccharolyticus isolated from intra-abdominal infection and pelvic inflammatory disease patients after 48 hrs by agar dilution method; in short: as §1
Porphyromonas gingivalis = assay: Antimicrobial activity against Porphyromonas gingivalis isolated from intra-abdominal infection and pelvic inflammatory disease patients after 48 hrs by agar dilution method; in short: as §1
Porphyromonas levii = assay: Antimicrobial activity against Porphyromonas levii isolated from intra-abdominal infection and pelvic inflammatory disease patients after 48 hrs by agar dilution method; in short: as §1
Fusobacterium nucleatum [12] = assay: Antimicrobial activity against beta lactamase-positive Fusobacterium nucleatum isolated from intra-abdominal infection and pelvic inflammatory disease patients after 48 hrs by agar dilution method; in short: as §1
[13] = system: Fusobacterium necrophorum; assay: Antimicrobial activity against Fusobacterium necrophorum isolated from intra-abdominal infection and pelvic inflammatory disease patients after 48 hrs by agar dilution method; in short: as §1
Fusobacterium varium = assay: Antimicrobial activity against Fusobacterium varium isolated from intra-abdominal infection and pelvic inflammatory disease patients after 48 hrs by agar dilution method; in short: as §1
Fusobacterium mortiferum = assay: Antimicrobial activity against beta lactamase-positive Fusobacterium mortiferum isolated from intra-abdominal infection and pelvic inflammatory disease patients after 48 hrs by agar dilution method; in short: as §1
Finegoldia magna [14] = assay: Antimicrobial activity against Finegoldia magna isolated from intra-abdominal infection and pelvic inflammatory disease patients after 48 hrs by agar dilution method; in short: as §1
Parvimonas micra = assay: Antimicrobial activity against Micromonas micros isolated from intra-abdominal infection and pelvic inflammatory disease patients after 48 hrs by agar dilution method; in short: as §1
[15] = system: Peptostreptococcus anaerobius; assay: Antimicrobial activity against Peptostreptococcus anaerobius isolated from intra-abdominal infection and pelvic inflammatory disease patients after 48 hrs by agar dilution method; in short: as §1
Anaerococcus prevotii = assay: Antimicrobial activity against Anaerococcus prevotii isolated from intra-abdominal infection and pelvic inflammatory disease patients after 48 hrs by agar dilution method; in short: as §1
Anaerococcus tetradius = assay: Antimicrobial activity against Anaerococcus tetradius isolated from intra-abdominal infection and pelvic inflammatory disease patients after 48 hrs by agar dilution method; in short: as §1
[16] = system: Peptoniphilus asaccharolyticus; assay: Antimicrobial activity against Peptoniphilus asaccharolyticus isolated from intra-abdominal infection and pelvic inflammatory disease patients after 48 hrs by agar dilution method; in short: as §1
Clostridium perfringens [17] = assay: Antimicrobial activity against Clostridium perfringens isolated from intra-abdominal infection and pelvic inflammatory disease patients after 48 hrs by agar dilution method
In short: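 CLSI agar dilution on brucella blood agar supplemented with laked sheep blood, hemin and vitamin K. Inoculum about 1 × 10^5 CFU/spot, applied by Steers replicator. Plates incubated 48 h at 35°C in an anaerobic glove box. MIC is the concentration giving marked growth reduction versus the anaerobic control plate. Standard QC strains included in each run.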

Clostridioides difficile = assay: Antimicrobial activity against Clostridium difficile isolated from intra-abdominal infection and pelvic inflammatory disease patients after 48 hrs by agar dilution method; in short: as §1
[Clostridium] innocuum = Antimicrobial activity against Clostridium innocuum isolated from intra-abdominal infection and pelvic inflammatory disease patients after 48 hrs by agar dilution method; in short: as §1
Thomasclavelia ramosa = assay: Antimicrobial activity against Clostridium ramosum isolated from intra-abdominal infection and pelvic inflammatory disease patients after 48 hrs by agar dilution method; in short: as §1
[18] = system: Paraclostridium bifermentans; assay: Antimicrobial activity against Clostridium bifermentans isolated from intra-abdominal infection and pelvic inflammatory disease patients after 48 hrs by agar dilution method; in short: as §1
[19] = system: Enterocloster clostridioformis; assay: Antimicrobial activity against Clostridium clostridioforme isolated from intra-abdominal infection and pelvic inflammatory disease patients after 48 hrs by agar dilution method; in short: as §1
[20] = system: Paeniclostridium sordellii; assay: Antimicrobial activity against Clostridium sordellii isolated from intra-abdominal infection and pelvic inflammatory disease patients after 48 hrs by agar dilution method; conditions: Paraclostridium sordellii; in short: as §1
[21] = system: Clostridium paraputrificum; assay: Antimicrobial activity against Clostridium paraputrificum isolated from intra-abdominal infection and pelvic inflammatory disease patients after 48 hrs by agar dilution method; in short: as §1
Clostridium cadaveris = assay: Antimicrobial activity against Clostridium cadaveris isolated from intra-abdominal infection and pelvic inflammatory disease patients after 48 hrs by agar dilution method; in short: as §1

SMILES: CO/N=C(\C(=O)N[C@@H]1C(=O)N2C(C(=O)O)=C(CSc3nc(=O)c(O)nn3C)CS[C@H]12)c1csc(N)n1 [CEFTRIAXONE]
- MIC50 (Bacteroides fragilis [1]): 64 µg/mL (≈ 115 µM)
- MIC90 (Bacteroides fragilis [1]): > 128 µg/mL
- MIC50 [2]: > 128 µg/mL
- MIC90 [2]: > 128 µg/mL
- MIC (Bacteroides fragilis [3]): 0.25 µg/mL (≈ 0.451 µM)
- MIC (Prevotella intermedia [4]): 0.125 µg/mL (≈ 0.225 µM)
- MIC (Finegoldia magna [5]): 8 µg/mL (≈ 14.4 µM)
- MIC (Fusobacterium nucleatum [6]): 0.125 µg/mL (≈ 0.225 µM)
- MIC (Clostridium perfringens [7]): 2 µg/mL (≈ 3.61 µM)
- MIC50 (Bacteroides ovatus): 64 µg/mL (≈ 115 µM)
- MIC90 (Bacteroides ovatus): > 128 µg/mL
- MIC50 (Phocaeicola vulgatus): 16 µg/mL (≈ 28.9 µM)
- MIC90 (Phocaeicola vulgatus): > 128 µg/mL
- MIC50 [8]: 8 µg/mL (≈ 14.4 µM)
- MIC90 [8]: > 128 µg/mL
- MIC50 (Prevotella bivia): 8 µg/mL (≈ 14.4 µM)
- MIC90 (Prevotella bivia): 64 µg/mL (≈ 115 µM)
- MIC50 (Prevotella disiens): 2 µg/mL (≈ 3.61 µM)
- MIC90 (Prevotella disiens): 64 µg/mL (≈ 115 µM)
- MIC50 (Prevotella intermedia [9]): 4 µg/mL (≈ 7.21 µM)
- MIC90 (Prevotella intermedia [9]): 64 µg/mL (≈ 115 µM)
- MIC50 (Prevotella nigrescens): 4 µg/mL (≈ 7.21 µM)
- MIC90 (Prevotella nigrescens): 16 µg/mL (≈ 28.9 µM)
- MIC50 [10]: 4 µg/mL (≈ 7.21 µM)
- MIC90 [10]: 16 µg/mL (≈ 28.9 µM)
- MIC50 (Prevotella denticola): 4 µg/mL (≈ 7.21 µM)
- MIC90 (Prevotella denticola): 64 µg/mL (≈ 115 µM)
- MIC50 (Prevotella corporis): 4 µg/mL (≈ 7.21 µM)
- MIC90 (Prevotella corporis): 32 µg/mL (≈ 57.7 µM)
- MIC50 (Prevotella buccae): 0.25 µg/mL (≈ 0.451 µM)
- MIC90 (Prevotella buccae): 4 µg/mL (≈ 7.21 µM)
- MIC [11]: ≤ 0.125 µg/mL
- MIC (Porphyromonas gingivalis): ≤ 0.125 µg/mL
- MIC (Porphyromonas levii): ≤ 0.125 µg/mL
- MIC50 (Fusobacterium nucleatum [12]): 0.25 µg/mL (≈ 0.451 µM)
- MIC90 (Fusobacterium nucleatum [12]): 0.5 µg/mL (≈ 0.902 µM)
- MIC50 [13]: ≤ 0.125 µg/mL
- MIC90 [13]: 0.5 µg/mL (≈ 0.902 µM)
- MIC50 (Fusobacterium varium): 4 µg/mL (≈ 7.21 µM)
- MIC90 (Fusobacterium varium): 8 µg/mL (≈ 14.4 µM)
- MIC50 (Fusobacterium mortiferum): 0.25 µg/mL (≈ 0.451 µM)
- MIC90 (Fusobacterium mortiferum): ≥ 128 µg/mL
- MIC50 (Finegoldia magna [14]): 8 µg/mL (≈ 14.4 µM)
- MIC90 (Finegoldia magna [14]): 8 µg/mL (≈ 14.4 µM)
- MIC (Parvimonas micra): ≤ 0.125 µg/mL
- MIC50 (Parvimonas micra): ≤ 0.125 µg/mL
- MIC90 (Parvimonas micra): 1 µg/mL (≈ 1.8 µM)
- MIC [15]: 0.5 µg/mL (≈ 0.902 µM)
- MIC50 [15]: 0.5 µg/mL (≈ 0.902 µM)
- MIC90 [15]: 16 µg/mL (≈ 28.9 µM)
- MIC (Anaerococcus prevotii): ≤ 0.125 µg/mL
- MIC (Anaerococcus tetradius): 0.25 µg/mL (≈ 0.451 µM)
- MIC50 (Anaerococcus tetradius): 0.25 µg/mL (≈ 0.451 µM)
- MIC [16]: ≤ 0.125 µg/mL
- MIC50 [16]: ≤ 0.125 µg/mL
- MIC90 [16]: 1 µg/mL (≈ 1.8 µM)
- MIC50 (Clostridium perfringens [17]): 2 µg/mL (≈ 3.61 µM)
- MIC90 (Clostridium perfringens [17]): 4 µg/mL (≈ 7.21 µM)
- MIC50 (Clostridioides difficile): 64 µg/mL (≈ 115 µM)
- MIC90 (Clostridioides difficile): 64 µg/mL (≈ 115 µM)
- MIC50 ([Clostridium] innocuum): 16 µg/mL (≈ 28.9 µM)
- MIC50 (Thomasclavelia ramosa): 0.5 µg/mL (≈ 0.902 µM)
- MIC [18]: 0.25 µg/mL (≈ 0.451 µM)
- MIC [19]: 64 µg/mL (≈ 115 µM)
- MIC [20]: 0.25 µg/mL (≈ 0.451 µM)
- MIC [21]: 4 µg/mL (≈ 7.21 µM)
- MIC (Clostridium cadaveris): 4 µg/mL (≈ 7.21 µM)
